According to ChEMBL document CHEMBL1138494, “Human glucagon receptor antagonists with thiazole cores. A novel series with superior pharmacokinetic properties” (J Med Chem, 2009):
Calls of active or inactive are those of the source. The rule behind the calls is not given here.

Legend:
Homo sapiens [1] = species: Homo sapiens; experiment: Selectivity ratio of IC50 for human recombinant glucagon receptor to IC50 for human recombinant GIPR
Procedure, shortened: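 Competition binding of compounds to recombinant human glucagon and GIP receptors on BHK cell membranes, run in parallel as a scintillation proximity assay and, for selected compounds, as a membrane filtration assay.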

[2] = target: T1, Gastric inhibitory polypeptide receptor (Homo sapiens, UniProt P48546); experiment: Binding affinity to human recombinant GIPR expressed in BHK cells by membrane filter assay; assay type: cell-based
T1 sequence (P48546 whole entry): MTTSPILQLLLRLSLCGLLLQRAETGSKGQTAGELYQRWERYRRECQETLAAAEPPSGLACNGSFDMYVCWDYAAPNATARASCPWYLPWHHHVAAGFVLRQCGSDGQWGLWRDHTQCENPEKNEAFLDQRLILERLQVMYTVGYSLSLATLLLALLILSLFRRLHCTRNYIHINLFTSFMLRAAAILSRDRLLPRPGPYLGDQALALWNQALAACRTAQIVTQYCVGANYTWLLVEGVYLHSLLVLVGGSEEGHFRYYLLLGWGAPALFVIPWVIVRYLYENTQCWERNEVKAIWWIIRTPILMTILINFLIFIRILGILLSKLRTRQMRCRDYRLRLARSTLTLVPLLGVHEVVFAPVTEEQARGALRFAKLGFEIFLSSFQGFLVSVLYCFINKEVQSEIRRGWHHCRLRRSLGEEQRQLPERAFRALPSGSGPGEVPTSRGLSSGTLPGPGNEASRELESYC

[3] = Half life in fasted Sprague-Dawley rat plasma at 1.58 mg/kg, iv by HTLC-MS/MS analysis; assay type: ADME, organism-based; parameters: dose 1.58 mg/kg, route intravenous
Procedure, shortened: (§1)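 Rats were dosed intravenously and perorally in separate arms, and plasma concentration-time profiles were obtained. Half-life was taken from the iv arm. Clearance, oral bioavailability, Cmax and Tmax were derived from the profiles.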

Homo sapiens [4] = species: Homo sapiens; experiment: Selectivity for human recombinant glucagon receptor over human GLP1R
[5] = target: T1, Gastric inhibitory polypeptide receptor; experiment: Displacement of [125I]porcine GIP from human recombinant GIPR receptor expressed in BHK cells by scintillation proximity assay; assay type: cell-based
Glucagon receptor [6] = target: T2, Glucagon receptor (Homo sapiens, UniProt P47871); experiment: Binding affinity to human recombinant glucagon receptor expressed in BHK cells by membrane filter assay; assay type: cell-based
Glucagon receptor [7] = target: T2, Glucagon receptor; experiment: Displacement of [125I]porcine glucagon from human recombinant glucagon receptor expressed in BHK cells by scintillation proximity assay; assay type: cell-based
[8] = Clearance in fasted Sprague-Dawley rat at 1.58 mg/kg, iv and 3.16 mg/kg, po; assay type: ADME, organism-based; conditions: in vivo; procedure, shortened: as §1
[9] = Cmax in fasted Sprague-Dawley rat at 1.58 mg/kg, iv and 3.16 mg/kg, po; assay type: ADME, organism-based; conditions: in vivo; procedure, shortened: as §1
[10] = Oral bioavailability in fasted Sprague-Dawley rat at 3.16 mg/kg by HTLC-MS/MS analysis; assay type: ADME, organism-based; conditions: in vivo
Procedure, shortened: (§2)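 Separate intravenous and peroral dosing arms per compound, with plasma concentration followed against time. Oral bioavailability (F_po) is reported per compound together with the intravenous half-life and clearance. The dose used for each arm is listed per compound.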

[11] = Tmax in fasted Sprague-Dawley rat at 1.58 mg/kg, iv and 3.16 mg/kg, po; assay type: ADME, organism-based; conditions: in vivo
Procedure, shortened: (§3)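 Plasma concentration–time profiles were recorded after separate intravenous and peroral dosing at the per-compound doses listed. T_max is reported in min alongside C_max (ng/mL), intravenous half-life and clearance ((mL/min)/kg).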

[12] = Oral bioavailability in fasted Sprague-Dawley rat at 3.25 mg/kg by HTLC-MS/MS analysis; assay type: ADME, organism-based; conditions: in vivo; procedure, shortened: as §2
[13] = Clearance in fasted Sprague-Dawley rat at 1.62 mg/kg, iv and 3.25 mg/kg, po by HTLC-MS/MS analysis; assay type: ADME, organism-based; conditions: in vivo; procedure, shortened: as §1
[14] = Tmax in fasted Sprague-Dawley rat at 1.62 mg/kg, iv and 3.25 mg/kg, po by HTLC-MS/MS analysis; assay type: ADME, organism-based; conditions: in vivo; procedure, shortened: as §3
[15] = Half life in fasted Sprague-Dawley rat plasma at 1.62 mg/kg, iv by HTLC-MS/MS analysis; assay type: ADME, organism-based; parameters: dose 1.62 mg/kg, route intravenous; procedure, shortened: as §1
[16] = Binding affinity to glucagon receptor in monkey liver membrane by membrane filter assay; assay type: cell membranes, Macaca mulatta
[17] = Cmax in fasted Sprague-Dawley rat at 1.62 mg/kg, iv and 3.25 mg/kg, po by HTLC-MS/MS analysis; assay type: ADME, organism-based; conditions: in vivo; procedure, shortened: as §1
[18] = Binding affinity to glucagon receptor in pig liver membrane by membrane filter assay; assay type: cell membranes, Sus scrofa
Glucagon receptor [19] = target: Glucagon receptor (Mus musculus, UniProt Q61606); experiment: Binding affinity to glucagon receptor in mouse liver membrane by membrane filter assay; assay type: cell membranes
[20] = Tmax in fasted Beagle dog at 0.25 mg/kg, iv and 0.5 mg/kg, po; assay type: ADME, organism-based, Canis lupus familiaris; conditions: in vivo; procedure, shortened: as §3
[21] = Clearance in fasted Beagle dog at 0.25 mg/kg, iv and 0.5 mg/kg, po; assay type: ADME, organism-based, Canis lupus familiaris; conditions: in vivo
Procedure, shortened: (§4)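 Dogs were dosed at 0.25 mg/kg iv and 0.5 mg/kg po, and plasma concentration was followed over time. Half-life came from the iv arm; clearance, Cmax and Tmax were also derived.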

[22] = Cmax in fasted Beagle dog at 0.25 mg/kg, iv and 0.5 mg/kg, po; assay type: ADME, organism-based, Canis lupus familiaris; conditions: in vivo; procedure, shortened: as §4
Hepatocyte [23] = experiment: Inhibition of glucagon-stimulated glucose production in human primary hepatocytes preincubated for 10 mins before glucagon addition by NADH-linked hexokinase assay; assay type: functional, cell-based
Procedure, shortened: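 Cultured primary human hepatocytes were preincubated with compound for 10 min, then glycogenolysis was induced with 5 nM glucagon for 60 min. Glucose in the medium was measured against basal glycogenolysis. Albumin was present in the assay medium. IC50 was calculated from four experiments, mean ± SEM.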

[24] = Oral bioavailability in fasted Beagle dog at 0.5 mg/kg; assay type: ADME, organism-based, Canis lupus familiaris; conditions: in vivo; procedure, shortened: as §2
[25] = Binding affinity to glucagon receptor in dog liver membrane by membrane filter assay; assay type: cell membranes, Canis lupus familiaris
[26] = Tmax in fasted Sprague-Dawley rat at 1.59 mg/kg, iv and 3.20 mg/kg, po by HTLC-MS/MS analysis; assay type: ADME, organism-based; conditions: in vivo, 3.2 mg/kg; procedure, shortened: as §3
[27] = Half life in fasted Sprague-Dawley rat plasma at 1.59 mg/kg, iv by HTLC-MS/MS analysis; assay type: ADME, organism-based; parameters: dose 1.59 mg/kg, route intravenous; procedure, shortened: as §1
Hepatocyte [28] = experiment: Inhibition of glucagon-stimulated glucose production in rat primary hepatocytes; assay type: functional, cell-based
[29] = Oral bioavailability in fasted Sprague-Dawley rat at 3.20 mg/kg by HTLC-MS/MS analysis; assay type: ADME, organism-based; conditions: in vivo, 3.2 mg/kg; procedure, shortened: as §2
[30] = Clearance in fasted Sprague-Dawley rat at 1.59 mg/kg, iv and 3.20 mg/kg, po by HTLC-MS/MS analysis; assay type: ADME, organism-based; conditions: in vivo; procedure, shortened: as §1
[31] = Half life in fasted Beagle dog at 0.25 mg/kg, iv; assay type: ADME, organism-based, Canis lupus familiaris; parameters: dose 0.25 mg/kg, route intravenous; conditions: in vivo; procedure, shortened: as §4
Glucagon receptor [32] = target: Glucagon receptor (Rattus norvegicus, UniProt P30082); experiment: Binding affinity to glucagon receptor in rat liver membrane by membrane filter assay; assay type: cell membranes
[33] = Cmax in fasted Sprague-Dawley rat at 1.59 mg/kg, iv and 3.20 mg/kg, po by HTLC-MS/MS analysis; assay type: ADME, organism-based; conditions: in vivo, 3.2 mg/kg; procedure, shortened: as §1
[34] = Binding affinity to glucagon receptor in rabbit liver membrane by membrane filter assay; assay type: cell membranes, Oryctolagus cuniculus
[35] = Oral bioavailability in fasted Sprague-Dawley rat at 3.04 mg/kg by HTLC-MS/MS analysis; assay type: ADME, organism-based; conditions: in vivo; procedure, shortened: as §2
[36] = Tmax in fasted Sprague-Dawley rat at 1.62 mg/kg, iv and 3.04 mg/kg, po; assay type: ADME, organism-based; conditions: in vivo; procedure, shortened: as §3
[37] = Half life in monkey at 0.3 to 3 mg/kg, iv; assay type: ADME, organism-based, Macaca mulatta; parameters: dose 0.3-3 mg/kg, route intravenous; conditions: rhesus monkey, in vivo
Procedure, shortened: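 In the anesthetized glucagon-challenged monkey study, compound was given intravenously. Blood samples were assayed for compound, and plasma concentration-time profiles yielded the half-life.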

[38] = Cmax in fasted Sprague-Dawley rat at 1.62 mg/kg, iv and 3.04 mg/kg, po; assay type: ADME, organism-based; conditions: in vivo; procedure, shortened: as §1
[39] = Clearance in fasted Sprague-Dawley rat at 1.62 mg/kg, iv and 3.04 mg/kg, po by HTLC-MS/MS analysis; assay type: ADME, organism-based; conditions: in vivo; procedure, shortened: as §1
Rhesus monkey = experiment: Antihyperglycemic activity against glucagon-stimulated glycaemia in iv dosed hyperglucagonaemia/hyperglycaemia monkey model assessed as decrease in plasma glucose level preincubated for 5 mins before glucagon challenge measured after 30 mins; assay type: functional, organism-based; conditions: Macaca mulatta
Procedure, shortened: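 Anesthetized monkeys challenged with exogenous glucagon received compound intravenously. Plasma glucose was followed over time to gauge blockade of glucagon-stimulated glycaemia.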

T2 sequence (P47871 whole entry): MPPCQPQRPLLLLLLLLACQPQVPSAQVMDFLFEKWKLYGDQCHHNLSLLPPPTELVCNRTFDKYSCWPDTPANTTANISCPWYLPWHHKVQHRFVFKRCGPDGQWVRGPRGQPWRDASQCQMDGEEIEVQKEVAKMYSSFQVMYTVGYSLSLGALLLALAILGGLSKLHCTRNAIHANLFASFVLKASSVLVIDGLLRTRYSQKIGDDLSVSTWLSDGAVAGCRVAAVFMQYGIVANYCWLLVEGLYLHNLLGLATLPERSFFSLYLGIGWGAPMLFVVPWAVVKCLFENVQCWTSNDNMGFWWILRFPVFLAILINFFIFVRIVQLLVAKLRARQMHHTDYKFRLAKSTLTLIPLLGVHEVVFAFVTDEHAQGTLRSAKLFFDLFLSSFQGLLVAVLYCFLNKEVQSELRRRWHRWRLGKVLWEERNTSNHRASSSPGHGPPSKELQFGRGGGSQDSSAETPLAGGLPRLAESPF
Glucagon receptor (Rattus norvegicus, UniProt P30082), sequence (P30082 whole entry): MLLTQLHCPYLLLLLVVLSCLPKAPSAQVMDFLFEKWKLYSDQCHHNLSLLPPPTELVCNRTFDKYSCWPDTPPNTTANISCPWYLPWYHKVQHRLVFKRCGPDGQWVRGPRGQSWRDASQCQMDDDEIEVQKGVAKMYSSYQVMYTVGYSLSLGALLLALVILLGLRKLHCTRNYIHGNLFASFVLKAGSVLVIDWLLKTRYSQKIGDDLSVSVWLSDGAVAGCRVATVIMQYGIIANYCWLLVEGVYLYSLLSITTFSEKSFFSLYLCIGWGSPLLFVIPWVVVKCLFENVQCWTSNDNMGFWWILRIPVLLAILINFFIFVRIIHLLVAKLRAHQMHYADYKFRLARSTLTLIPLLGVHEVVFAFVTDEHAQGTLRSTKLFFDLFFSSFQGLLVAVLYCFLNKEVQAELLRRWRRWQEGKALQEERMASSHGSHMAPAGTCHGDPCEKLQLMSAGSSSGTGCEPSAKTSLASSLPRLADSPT
Glucagon receptor (Mus musculus, UniProt Q61606), sequence (Q61606 whole entry): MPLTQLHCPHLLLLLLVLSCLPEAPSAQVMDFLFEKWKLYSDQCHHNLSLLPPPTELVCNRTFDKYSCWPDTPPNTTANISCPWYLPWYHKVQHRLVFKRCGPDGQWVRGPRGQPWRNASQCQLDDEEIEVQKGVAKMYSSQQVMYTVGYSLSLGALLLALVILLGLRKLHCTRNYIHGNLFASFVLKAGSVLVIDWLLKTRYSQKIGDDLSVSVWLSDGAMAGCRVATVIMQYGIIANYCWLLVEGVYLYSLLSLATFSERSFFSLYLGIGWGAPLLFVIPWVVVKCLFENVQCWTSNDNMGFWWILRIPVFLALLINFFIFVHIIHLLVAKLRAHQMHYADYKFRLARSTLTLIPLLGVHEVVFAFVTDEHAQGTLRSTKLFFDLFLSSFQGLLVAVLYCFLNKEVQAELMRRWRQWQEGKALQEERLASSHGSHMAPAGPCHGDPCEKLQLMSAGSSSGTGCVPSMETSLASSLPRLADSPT

fold change (FC) (Homo sapiens [1]) | IC50 [2] | fold change (FC) (Homo sapiens [4]) | IC50 [5] | IC50 (Glucagon receptor [6]) | IC50 (Glucagon receptor [7]) | half-life [15] | IC50 [16] | IC50 [18] | IC50 (Glucagon receptor [19]) | Tmax [20] | clearance [21] | Cmax [22] | bioavailability [24] | IC50 [25] | half-life [31] | IC50 (Glucagon receptor [32]) | IC50 [34] | SMILES | IC50 (Hepatocyte [23]) | inhibition (Hepatocyte [28]) | other results
5 | 211 nM | > 50 | 381 nM | 38 nM | 96 nM |  |  |  |  |  |  |  |  |  |  |  |  | O=C(O)CCNC(=O)c1ccc(CC(c2ccc(Cl)cc2)c2nc(-c3ccc(C(F)(F)F)cc3)cs2)cc1 (stereo not drawn) |  |  | half-life [3]: 0.4 h; clearance [8]: 28 mL/min/kg; Cmax [9]: 117 ng/mL; bioavailability [10]: 52%; Tmax [11]: 0.5 h
5 | 390 nM | > 50 | 564 nM | 48 nM | 77 nM | 1.23 h | 3 nM |  |  |  |  |  |  |  |  |  |  | O=C(O)CCNC(=O)c1ccc(CN(c2ccc3c(c2)CCCC3)c2nc(-c3ccc(C(F)(F)F)cc3)cs2)cc1 |  |  | bioavailability [12]: 27%; clearance [13]: 7 mL/min/kg; Tmax [14]: 1.5 h; Cmax [17]: 615 ng/mL
5 | 460 nM | > 50 | 869 nM | 53 nM | 82 nM |  | 60 nM | 5700 nM | 418 nM | 1.5 h | 4.64 mL/min/kg | 554 ng/mL | 71% | 78 nM | 1.1 h | 1700 nM | 1200 nM | O=C(O)CCNC(=O)c1ccc(CN(c2ccc(Cl)cc2)c2nc(-c3ccc(OC(F)(F)F)cc3)cs2)cc1 | 2800 nM | inactive | Tmax [26]: 1 h; half-life [27]: 1.52 h; bioavailability [29]: 16%; clearance [30]: 6 mL/min/kg; Cmax [33]: 521 ng/mL
5 | 1100 nM | > 50 | 990 nM | 93 nM | 92 nM | 3.8 h | 114 nM | 7000 nM | 648 nM | 1.5 h | 2.23 mL/min/kg | 1250 ng/mL | 141% | 155 nM | 1.73 h | 2700 nM | 1600 nM | O=C(O)CCNC(=O)c1ccc(CN(c2ccc(C(F)(F)F)cc2)c2nc(-c3ccc(Cl)cc3)cs2)cc1 | 6700 nM | inactive | bioavailability [35]: 58%; Tmax [36]: 1.42 h; half-life [37]: 5.23 h; Cmax [38]: 2100 ng/mL; clearance [39]: 1 mL/min/kg; Activity (Rhesus monkey): Dose-dependent effect
